Experimental data: ChEMBL document CHEMBL1122451, “Synthesis of 3,4-dihydro-4-oxoquinazoline derivatives as potential anticonvulsants” (J Med Chem, 1983)
The source made the active and inactive calls.

Columns and labels:
[1] = species: Mus musculus; experiment: Anticonvulsant activity in mice using MES seizure test;NA means inactive.; type: functional, organism-based
Procedure, shortened: (§1)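 Mice were injected at 30, 100, 300 and 600 mg/kg, four per dose, and tested at 30 min and 4 h. Protection means abolition of the hindlimb tonic extensor component of the maximal electroshock seizure (60 Hz alternating current, 50 mA, 0.2 s, corneal electrodes). ED50 was estimated graphically. Confirmed values carry Litchfield-Wilcoxon 95% confidence limits.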

[2] = system: Mus musculus; experiment: Anticonvulsant activity expressed as toxic dose in rotarod test (0.5 hr) in mice;4 out of 4 mice died at 600 mg/kg; wild running and tonic extension convulsion at 300 mg/kg;NA means inactive.; type: ADME, organism-based; conditions: in vivo
Procedure, shortened: (§2)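 Mice, rotorod test of acute neurotoxicity at 0.5 h. Doses 30, 100, 300 and 600 mg/kg, four animals per dose, with positives assessed by four more observations. Median neurotoxic dose (TD50) was estimated graphically from combined ADD and in-house screening. Where confirmed by further ADD testing, 95% confidence limits were calculated by Litchfield-Wilcoxon.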

[3] = system: Mus musculus; experiment: Anticonvulsant activity in mice using sc Met seizure test;NA means inactive.; type: functional, organism-based
Procedure, shortened: (§3)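 Mice were dosed at 30, 100, 300 and 600 mg/kg, four per dose, and tested at 30 min and 4 h. Pentylenetetrazol was then given subcutaneously at its CD99. Protection means absence of even a threshold seizure (one clonic spasm of 5 s). ED50 was estimated graphically, some at peak-effect time or 4 h. Litchfield-Wilcoxon 95% limits apply where confirmed.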

[4] = system: Mus musculus; experiment: Anticonvulsant activity in mice using sc Met seizure test.; type: functional; procedure, shortened: as §3
[5] = species: Mus musculus; experiment: Anticonvulsant activity expressed as toxic dose in rotarod test (0.5 hr) in mice;NA means inactive.; type: ADME, organism-based; conditions: in vivo; procedure, shortened: as §2
[6] = Anticonvulsant activity expressed as toxic dose in rotarod test (0.5 hr) in mice; type: toxicity, organism-based; conditions: mouse, in vivo
Procedure, shortened: (§4)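 Acute neurotoxicity in mice by rotorod test after injection at 30, 100, 300 and 600 mg/kg, read at 30 min and 4 h, four animals per dose. TD50 is the median neurotoxic dose, estimated graphically; where confidence limits are given they are 95% limits by the Litchfield-Wilcoxon method from additional ADD testing.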

[7] = species: Mus musculus; experiment: Anticonvulsant activity in mice using MES seizure test.; type: functional; procedure, shortened: as §1
[8] = system: Mus musculus; experiment: Anticonvulsant activity in mice using sc Met seizure test;Compound is neurotoxic at 5 mg/kg.; type: functional, organism-based; parameters: dose 5 mg/kg
[9] = system: Mus musculus; experiment: Anticonvulsant activity in mice using MES seizure test;Compound is neurotoxic at 30 mg/kg dose.; type: functional, organism-based; parameters: dose 30 mg/kg
[10] = species: Mus musculus; experiment: Anticonvulsant activity in mice using MES seizure test;Activity determined at time of peak effect (0.5 hr) and value ranges from(48-55); type: functional
[11] = system: Mus musculus; experiment: Anticonvulsant activity in mice using sc Met seizure test;Activity determined at time of peak effect (0.5 hr) and value ranges from(12-20).; type: functional
Procedure, shortened: (§5)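 Subcutaneous pentylenetetrazol at the CD99 convulsant dose was given to mice pretreated at 30–600 mg/kg, four per dose, with tests at 30 min and 4 h. Protection is the absence of even a threshold seizure (one clonic spasm episode of 5 s). ED50 is estimated graphically or determined at the time of peak effect; 95% limits are by Litchfield-Wilcoxon.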

[12] = Anticonvulsant activity expressed as toxic dose in rotarod test (0.5 hr) in mice;Value ranges from(36-43).; type: ADME, organism-based; conditions: mouse, in vivo; procedure, shortened: as §4
[13] = species: Mus musculus; experiment: Anticonvulsant activity in mice using MES seizure test; determined at time of peak effect (0.5 hr); type: functional; procedure, shortened: as §1
[14] = Anticonvulsant activity expressed as toxic dose in rotarod test (0.5 hr) in mice;Activity determined at the time of peak effect (0.5 hr) and value ranges from (126-147).; type: ADME, organism-based; conditions: mouse, in vivo; procedure, shortened: as §4
[15] = system: Mus musculus; experiment: Anticonvulsant activity in mice using MES seizure test;Compound is neurotoxic at 300 mg/kg dose.; type: functional, organism-based; parameters: dose 300 mg/kg
[16] = system: Mus musculus; experiment: Anticonvulsant activity in mice using sc Met seizure test;Activity determined at the time of peak effect (1hr) and value ranges from (26-62).; type: functional; procedure, shortened: as §5
[17] = system: Mus musculus; experiment: Anticonvulsant activity in mice using MES seizure test;Compound is neurotoxic at 100 mg/kg.; type: functional, organism-based; parameters: dose 100 mg/kg
[18] = system: Mus musculus; experiment: Anticonvulsant activity in mice using sc Met seizure test;Activity determined at 4h.; type: functional; procedure, shortened: as §5
[19] = Anticonvulsant activity expressed as toxic dose in rotarod test (0.5 hr) in mice;Activity determined at time of peak effect (0.5 hr); type: ADME, organism-based; conditions: mouse, in vivo; procedure, shortened: as §4
[20] = system: Mus musculus; experiment: Anticonvulsant activity in mice using sc Met seizure test;Activity is determined at 4h.; type: functional; procedure, shortened: as §5
[21] = Anticonvulsant activity expressed as toxic dose in rotarod test (0.5 hr) in mice;Activity determined at time of peak effect (0.5 hr) and value ranges from(47-65).; type: ADME, organism-based; conditions: mouse, in vivo; procedure, shortened: as §2
[22] = species: Mus musculus; experiment: Anticonvulsant activity in mice using MES seizure test;Activity determined at time of peak effect (0.5 hr) and value ranges from (48-56).; type: functional; procedure, shortened: as §1

Q: For `Cc1cc2c(=O)n(-c3ccccn3)c(C)nc2c(C(=O)O)c1C`, which ED50 [1] is on record?
A: inactive

Q: And the TD50 [2]?
A: Not Active

Q: What about the ED50 [3] of the same compound?
A: inactive

Q: For `Cc1cc2c(=O)n(-c3ccc(F)cc3)c(C)nc2c(C(=O)O)c1C`, which ED50 [4] is on record?
A: 440 mg/kg

Q: What about the ED50 [1] of the same compound?
A: inactive

Q: And the TD50 [5]?
A: Not Active

Q: For `Cc1nc2cccnc2c(=O)n1-c1cccc(C(F)(F)F)c1`, which ED50 [1] is on record?
A: inactive

Q: And the TD50 at 0.5 h [6]?
A: 50 mg/kg

Q: What about the ED50 [3] of the same compound?
A: inactive

Q: Which ED50 [4] does the source give for `COC(=O)c1c(C)c(C)cc2c(=O)n(-c3ccc(F)cc3)c(C)nc12` here?
A: 440 mg/kg

Q: And the ED50 [7]?
A: 600 mg/kg

Q: What about the TD50 [5] of the same compound?
A: Not Active

Q: Which results are given for `Cc1nc2cccnc2c(=O)n1-c1ccc(Cl)cc1Cl`?
A: ED50 [8]: inactive; ED50 [9]: inactive

Q: For `Cc1ccccc1-n1c(C)nc2cccnc2c1=O`, which ED50 [10] is on record?
A: 52 mg/kg

Q: And the ED50 [11]?
A: 16.5 mg/kg

Q: And the TD50 at 0.5 h [12]?
A: 40 mg/kg

Q: With `COC(=O)c1c(C)c(C)cc2c(=O)n(-c3ccccc3C)c(C)nc12` as the compound, how does the ED50 [4] read?
A: 600 mg/kg

Q: What about the ED50 [1] of the same compound?
A: inactive

Q: What about the TD50 [5] of the same compound?
A: Not Active

Q: With `COC(=O)c1c(C)c(C)cc2c(=O)n(-c3ccccn3)c(C)nc12` as the compound, how does the ED50 [13] read?
A: 52 mg/kg

Q: What about the TD50 [5] of the same compound?
A: Not Active

Q: What about the ED50 [3] of the same compound?
A: inactive

Q: What does the source list for `Cc1ccccc1-n1c(C)nc2ncccc2c1=O`?
A: TD50 at 0.5 h [14]: 137 mg/kg; ED50 [15]: inactive; ED50 [16]: 40 mg/kg

Q: With `COC(=O)c1c(C)c(C)cc2c(=O)n(-c3cccc(F)c3)c(C)nc12` as the compound, how does the ED50 [4] read?
A: 430 mg/kg

Q: And the ED50 [1]?
A: inactive

Q: What about the TD50 at 0.5 h [6] of the same compound?
A: 540 mg/kg

Q: For `Cc1nc2cccnc2c(=O)n1-c1ccccc1C(F)(F)F`, which ED50 [17] is on record?
A: inactive

Q: What about the ED50 [18] of the same compound?
A: 100 mg/kg

Q: What about the TD50 at 0.5 h [19] of the same compound?
A: 100 mg/kg

Q: Which results are given for `Cc1nc2cccnc2c(=O)n1-c1ccc(C(F)(F)F)cc1`?
A: ED50 [15]: inactive; TD50 at 0.5 h [6]: 170 mg/kg; ED50 [20]: 90 mg/kg

Q: Which results are given for `Cc1ccccc1-n1c(C)nc2ccccc2c1=O` [METHAQUALONE]?
A: TD50 at 0.5 h [21]: 55 mg/kg; ED50 [22]: 52 mg/kg

Q: For `COC(=O)c1c(C)c(C)cc2c(=O)n(-c3ccccc3F)c(C)nc12`, which ED50 [1] is on record?
A: inactive

Q: And the TD50 at 0.5 h [6]?
A: 280 mg/kg

Q: And the ED50 [3]?
A: inactive
